An excerpt weighted towards active compounds, which were near 1.7% of everything screened.
Myeloid diff MLP: induction of myeloid progenitor differentiation, primary screen, cell-based, flow cytometry, MLPCN library | ER-HoxA9 myeloid progenitors, lysozyme-GFP differentiation | calls only at 10 µM | hit rate 1% among 360,000;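 active means normalized GFP-positive differentiation at or above the plate's own cutoff, the solvent-only control mean plus 3 SD; inconclusive means no clear call, values can overlap the other calls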;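 further: cells exposed to compound for four days before flow analysis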
Pemphigus Ab inh: inhibitors of pemphigus antibody binding to DSG3, primary screen, biochemical, bead-based, flow cytometry, scFv-GFP; Desmoglein-3 (Homo sapiens), P32926; DSG3-coupled beads, scFv-anti-DSG3-GFP binding; active compounds read low; binding (percent of control), % at 10 µM; hit rate 0.48% among 310,000;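 active means binding more than 3 SD below its plate's average and above zero; inconclusive means below that plate limit but binding exactly zero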;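 further: hits lower antibody fragment binding to DSG3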
Target sequence (P32926 whole entry, looked up, the tested form may be a part): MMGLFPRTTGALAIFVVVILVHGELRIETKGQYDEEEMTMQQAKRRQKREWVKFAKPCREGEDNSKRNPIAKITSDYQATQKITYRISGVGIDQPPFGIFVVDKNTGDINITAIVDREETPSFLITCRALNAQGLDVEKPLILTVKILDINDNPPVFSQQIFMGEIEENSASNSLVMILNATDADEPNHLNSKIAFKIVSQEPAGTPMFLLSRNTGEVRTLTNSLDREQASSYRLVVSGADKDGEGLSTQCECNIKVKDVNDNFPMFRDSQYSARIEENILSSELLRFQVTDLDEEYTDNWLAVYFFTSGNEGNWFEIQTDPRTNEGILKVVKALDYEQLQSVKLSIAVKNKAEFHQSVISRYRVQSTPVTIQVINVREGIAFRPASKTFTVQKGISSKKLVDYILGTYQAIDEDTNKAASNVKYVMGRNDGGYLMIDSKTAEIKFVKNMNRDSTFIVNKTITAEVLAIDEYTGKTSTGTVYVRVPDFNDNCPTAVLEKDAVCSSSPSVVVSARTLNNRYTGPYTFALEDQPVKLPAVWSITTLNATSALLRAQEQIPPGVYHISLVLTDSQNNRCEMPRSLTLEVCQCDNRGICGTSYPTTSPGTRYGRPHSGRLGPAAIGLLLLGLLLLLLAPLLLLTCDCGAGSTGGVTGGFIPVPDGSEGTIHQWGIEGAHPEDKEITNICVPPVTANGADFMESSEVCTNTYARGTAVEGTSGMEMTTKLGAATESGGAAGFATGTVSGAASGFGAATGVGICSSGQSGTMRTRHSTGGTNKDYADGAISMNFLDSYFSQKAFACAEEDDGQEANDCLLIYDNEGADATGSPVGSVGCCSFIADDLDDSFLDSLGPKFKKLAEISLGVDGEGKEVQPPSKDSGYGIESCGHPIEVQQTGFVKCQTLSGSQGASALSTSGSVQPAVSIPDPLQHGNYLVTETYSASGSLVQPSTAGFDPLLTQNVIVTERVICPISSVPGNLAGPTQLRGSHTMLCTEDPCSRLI
T cell modulator: modulators of CD8 T cell-vesicle binding, primary screen, mouse 2C CD8+ T cells, flow cytometry; 2C CD8+ T cell-vesicle binding; active compounds read low; response (vesicle binding), % at 7 µM; hit rate 0.068% among 330,000; AID 2052, 2009;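 active means response, share of CD8 T cells binding vesicles, and their 90th percentile fluorescence all below set limits, cut at about 80% in these data, passing the limit was not always enough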;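 further: values below 100% mean blocked vesicle binding to the CD8+ T cells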
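Assay system: 2C TCR transgenic mouse naive CD8+ T cells, MACS-purified | Read-out: CD8+ gate FL2 mean fluorescence as % of same-row positive control | Signal: High-throughput flow cytometry with anti-B7-1 and anti-CD8 staining | Timing: Binding step 1.5 h, 37 °C, antibody labelling 20 min, ice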
Vif imaging: HIV Vif self-association inhibitors, primary screen, imaging, HEK293T, single point | HEK293T cells, Vif self-association by quenched fluorescence, 24 h | inhibition, % at 7.49 µM | hit rate 0.35% among 340,000; in the data active means inhibition above about 50%, passing the limit was not always enough; inconclusive means no clear call, values can overlap the other calls; inactive means below about 31%
Myeloid diff: inducers of myeloid progenitor differentiation, confirmation, cell-based, GFP/Mac1 flow cytometry, cherry pick 01; calls only; hit rate 2% among 2,300; ER-HoxA9 myeloid progenitors, GFP/Mac1 double-positive flow; shares compounds with Myeloid diff MLP;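 active means share of green or green-and-red cells above 9 and 9% in run 1 or 4 and 3% in run 2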
GFP autofluor: compound fluorescence in myeloid differentiation counter-screen; hit rate 7.4% among 2,300; fluorescence response, % (no concentration beside the values); shares compounds with Myeloid diff MLP; ER-HoxA9 myeloid progenitors, no estrogen, GFP autofluorescence flow cytometry; vehicle wells 0%, positive control 100%;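 active means over 5% cells positive for green fluorescent reporter, or over 2% positive for both it and APC stain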;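 further: range taken on the double positive population between DMSO and positive control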
* marks the source's active call; other numbers are inactive results; i = inactive; ? = inconclusive; . = not tested or not shown; + = active, no number.

SMILES | Myeloid diff MLP | Pemphigus Ab inh | T cell modulator | Vif imaging | Myeloid diff | GFP autofluor
COc1cc([C@H]2c3[nH]c4ccccc4c3C[C@H]3C(=O)N4[C@@H](c5cc(OC)c(OC)c(OC)c5)c5[nH]c6ccccc6c5C[C@H]4C(=O)N23)cc(OC)c1OC | i | 105 | 131 | 3 | . | .
Cc1ccc(CSc2nc3ccccc3c(=O)[nH]2)cc1 | i | 112 | 182 | 5 | . | .
COc1ccc2cc(C#N)c(SCC(=O)N3CCCC3)nc2c1 | i | 106 | 340 | -2 | . | .
CCC(=O)Nc1cccc(NC(=O)c2ccccc2Cl)c1 | i | 107 | 124 | -3 | i | 0
O=C(NC(=S)Nc1ccccc1)c1ccc(-c2ccccc2)cc1 | i | 108 | 393 | 3 | . | .
COc1ccc(-c2csc(NC3CCCCC3)n2)c(OC)c1 | + | 96 | 291 | 11 | i | 0
N#CCCn1cnc2c(=S)nc[nH]c21 | + | 101 | 465 | 11 | i | 1
CC(=O)c1ccc(S(=O)(=O)N2CCN(C(=O)c3ccc(-n4nc(C)c(Cl)c4C)cc3)CC2)cc1 | i | . | 384 | -5 | i | 0
O=C1COc2ccc(C(=O)/C=C/c3ccccc3)cc2N1 | i | 102 | 102 | 6 | i | 0
O=C1C2C3C=CC(O3)C2C(=O)N1N=Cc1cccc2ccccc12 (configuration not stated) | i | 88 | . | 3 | . | .
CCn1c(-c2ccccc2Cl)nn(CC(=O)Nc2cc(Cl)ccc2Cl)c1=S | i | 111 | 300 | -13 | i | 0
C=CCNc1nc2ccccc2nc1NS(=O)(=O)c1cccs1 | i | 106 | 671 | . | . | .
CCOC(=O)c1c(C)[nH]c(C(=O)COC(=O)/C=C/c2ccc(O)c(OC)c2)c1C | i | 115 | 0 | 50* | i | 0
COc1ccc(C(C#N)=Cc2ccccc2OC)cc1 | ? | 104 | . | 8 | . | .
O=C(Cn1c(=O)[nH]c2ccsc2c1=O)NC1CCCCC1 | + | 104 | 416 | 6 | i | 0
COc1cccc(C(=O)Nc2ccc(N3CCN(S(C)(=O)=O)CC3)cc2)c1 | i | 99 | 376 | -4 | . | .
CCOc1ccc2nc(NCCNC(=O)Nc3cccc(C)c3)c(C#N)cc2c1 | i | 89 | 223 | 14 | . | .
CN(C)c1ccc(NC(=O)CN2CCC(O)(c3ccccc3)CC2)cc1 | i | . | 209 | -11 | i | 0
c1ccc(CNc2ncnc3scc(-c4cccs4)c23)nc1 | i | 103 | 137 | 1 | i | 1
Cc1ccccc1-n1c(=O)cc(N2CCN(Cc3ccccc3)CC2)[nH]c1=O | i | 104 | 499 | . | . | .
CC(C)n1cc(CN2CCC(C(=O)Nc3cccc(-c4cccc(Cl)c4)c3)CC2)cn1 | + | 115 | 251 | -3 | i | 0
C#CC[N+](CC)(CC)CC#Cc1cccc(Cl)c1 | + | 102 | 157 | ? | i | 1
O=C1NC(C2CC3C=CC2C3)Nc2ccccc21 (configuration not stated) | i | 100 | . | 2 | . | .
COCC(CN1CCN(C2=NS(=O)(=O)c3ccccc32)CC1)OC(=O)c1ccccc1 (configuration not stated) | i | . | 285 | -7 | . | .
CN1CCCC1CCNc1ccc2c(=O)c3ccccc3oc2c1 (configuration not stated) | i | 108 | 559 | 2 | . | .
SMILES | Myeloid diff MLP | Pemphigus Ab inh | T cell modulator | Vif imaging | Myeloid diff | GFP autofluor
CCOC(=O)C(Cc1c[nH]c2cc([N+](=O)[O-])ccc12)(NC(C)=O)C(=O)OCC | i | 113 | . | -2 | . | .
O=C(NCCCn1ccnc1)C(=O)NC1CCCCC1 | + | 115 | 194 | -5 | i | 1
Cc1nc(N)c(C#N)c(-c2cccnc2)c1C | + | 103 | 597 | 0 | i | 0
N#CC(C#N)=c1ccc2c(c1)N1C(c3ccccc3)=CC(c3ccccc3)C3CCCCC31N=2 (configuration not stated) | + | 86 | 568 | 11 | i | 0
COc1ccc2sc3c(=O)[nH]c4ccccc4c3c2c1 | + | 85 | 234 | -6 | i | 0
COc1ccc(/C=C2\C(=O)NCC(=O)N2Cc2ccccc2)cc1 | + | 103 | 368 | 11 | i | 0
CCCC1OC(c2cc3c(cc2Cl)OCO3)OCC1CC (configuration not stated) | i | 97 | . | -2 | . | .
Cn1cccc1C(=O)OCC(=O)Nc1sccc1C#N | i | 93 | 659 | -5 | . | .
Cc1cccc(Cl)c1OCCCCn1ccnc1 | + | 101 | 326 | -6 | i | 0
Clc1cccc(Nc2nc(N3CCOCC3)nc(N3CCOCC3)n2)c1 | i | 47* | 225 | -3 | i | 0
CC(=O)c1c(N2CCOCC2)nc(=S)n(-c2ccccc2)c1C | i | 100 | 523 | -1 | . | .
COc1cccc(NC(=O)COC(=O)C2CCCCC2)c1 | i | ? | 765 | -1 | . | .
O=S(=O)(NCc1ccccc1)c1cccc2nsnc12 | i | 95 | 207 | -1 | . | .
OCCN(Cc1ccccc1)Cc1ccccc1O | i | 86 | 195 | -4 | . | .
Cc1nonc1NC(=O)CSc1nc2ccccc2o1 | i | 96 | 247 | -31 | . | .
CC(C)N1CC2(CC(c3ccccc3F)=NO2)CN1C(=O)c1ccco1 (configuration not stated) | i | 105 | . | 1 | . | .
OCC[C@H]1NCc2cc(CO)cc(-c3ccccc3)c21 | i | 113 | . | 6 | i | 1
CC(N)c1csc(Nc2ccc(S(C)(=O)=O)cc2)n1 (configuration not stated) | i | . | . | 16 | . | .
NNC(=O)c1ccc(CSc2cccc3cccnc23)cc1 | i | 86 | 198 | -1 | i | 0
